Marks after values point to notes of the source that are not given here.
Experiments:
[1] = system: S. pneumoniae clinical isolates (n = 19); assay: MIC50/MIC90 analysis, clinical isolates; type: cell-based, Streptococcus pneumoniae; details: n = 19 clinical isolates
[2] = system: S. aureus clinical isolates (n = 31); assay: MIC50/MIC90 analysis, clinical isolates; type: cell-based, Staphylococcus aureus; details: n = 31 clinical isolates
[3] = system: E. coli clinical isolates (n = 20); assay: MIC50/MIC90 analysis, clinical isolates; type: cell-based, Escherichia coli; details: n = 20 clinical isolates
[4] = for Clobs / Vzobs: Sprague−Dawley rats, 1 mg/kg IV and 10 mg/kg PO, sterile water
[5] = system: H. influenzae clinical isolates (n = 11); assay: MIC50/MIC90 analysis, clinical isolates; type: cell-based, Haemophilus influenzae; details: n = 11 clinical isolates
[6] = system: E. coli S30 extract system (coupled transcription/translation); type: biochemical; details: relative to tetracycline
[7] = cited from earlier work
[8] = system: panel of Gram-positive and Gram-negative bacteria; assay: MIC, summary statements over the panel; type: cell-based; details: read-out: MICs for the tetracycline-susceptible strains
Procedure, shortened: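 Broth microdilution MIC in liquid medium following CLSI methods. Medium was cation-adjusted Mueller Hinton broth, prepared fresh and held at 4 °C before testing, with defibrinated horse blood added as appropriate. Runs were accepted when comparator antibiotics fell within recommended quality-control ranges for the appropriate ATCC quality-control strains.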

[9] = system: S. aureus ATCC 13709 (Smith); assay: Mouse septicemia model, IV efficacy; type: in vivo; details: IV 1 h postchallenge, survival after 48 h

CN(C)CC(C)(C)CNc1nc(Cl)c2c(c1O)C(=O)C1=C(O)[C@]3(O)C(=O)C(C(N)=O)=C(O)[C@@H](N(C)C)[C@@H]3C[C@@H]1C2.Cl [24l, 7-Chloro-6-demethyl-6-deoxy-9-[[3-(dimethylamino)-2,2-dimethylpropyl]amino]-8-azatetracycline Trihydrochloride]
MIC range S. pneumoniae [1]: ≤0.016−0.063 μg/mL
MIC range S. aureus [2]: 0.063−4 μg/mL
MIC range E. coli [3]: 0.5−8 μg/mL
fold lower clearance than the other three compounds ([4]; Sprague-Dawley, rat, in vivo): 5 fold
Clobs [4]: 3.37 mL/min/kg
Vzobs [4]: 1.256 L/kg
MIC range H. influenzae [5]: 0.25−2 μg/mL

CN(C)[C@@H]1C(O)=C(C(N)=O)C(=O)[C@@]2(O)C(O)=C3C(=O)c4c(O)c(N)nc(Cl)c4C[C@H]3C[C@@H]12 [20j, 9-Amino-7-chloro-6-demethyl-6-deoxy-8-azatetracycline]
fold more potent than tetracycline in transcription/translation assay [6]: about 2 fold

CN(C)c1cc(NC(=O)CNC(C)(C)C)c(O)c2c1C[C@H]1C[C@H]3[C@H](N(C)C)C(O)=C(C(N)=O)C(=O)[C@@]3(O)C(O)=C1C2=O [tigecycline, reference compound]
MIC range S. aureus [2]: ≤0.016−1 μg/mL
MIC range E. coli [3]: 0.125−2 μg/mL
Clobs [4]: 15.5 mL/min/kg
Vzobs [4]: 6.119 L/kg
MIC range H. influenzae [5]: 0.25−1 μg/mL

CN(C)[C@@H]1C(O)=C(C(N)=O)C(=O)[C@@]2(O)C(O)=C3C(=O)c4c(O)cccc4[C@@](C)(O)[C@H]3C[C@@H]12 [tetracycline]
oral bioavailability in humans [7]: 50−70%

CN(C)[C@@H]1C(O)=C(C(N)=O)C(=O)[C@@]2(O)C(O)=C3C(=O)c4c(O)cncc4C[C@H]3C[C@@H]12.Cl.Cl [20a, 6-Demethyl-6-deoxy-8-azatetracycline Dihydrochloride]
MIC [8]: 0.25 to 1 µg/mL

CN(C)[C@@H]1C(O)=C(C(N)=O)C(=O)[C@@]2(O)C(O)=C3C(=O)c4c(O)c(N)nc(F)c4C[C@H]3C[C@@H]12.Cl.Cl [20k, 9-Amino-6-demethyl-6-deoxy-7-fluoro-8-azatetracycline Dihydrochloride]
fold more potent than tetracycline in transcription/translation assay [6]: about 2 fold

CN(C)c1ncc(O)c2c1C[C@H]1C[C@H]3[C@H](N(C)C)C(O)=C(C(N)=O)C(=O)[C@@]3(O)C(O)=C1C2=O.Cl.Cl [20f, 6-Demethyl-6-deoxy-7-(dimethylamino)-8-azatetracycline Dihydrochloride]
S. aureus PD50 [9]: <0.30 ^b mg/kg
MIC range S. pneumoniae [1]: ≤0.016−8 μg/mL
MIC range S. aureus [2]: ≤0.016−32 μg/mL
Clobs [4]: 15.3 mL/min/kg
Vzobs [4]: 4.177 L/kg
MIC range H. influenzae [5]: 0.063−4 μg/mL
